Measurements reported in ChEMBL document CHEMBL1139395 (J Med Chem, 2008).
Values after ≈ are worked out from the molar mass of the structure shown.

What was measured:
Staphylococcus aureus [1] = test: Antibacterial activity against Staphylococcus aureus ATCC 29213 in absence of human serum; type: functional
Staphylococcus aureus [2] = test: Antibacterial activity against Staphylococcus aureus ATCC 29213 in presence of human serum; type: functional
Outline: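 Broth microdilution MIC per CLSI methods (modified), with human serum added to the liquid medium at a final 50% for S. aureus ATCC 29213.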

Streptococcus pneumoniae [3] = test: Antibacterial activity against Streptococcus pneumoniae ATCC 10015; type: functional
Haemophilus influenzae = test: Antibacterial activity against Haemophilus influenzae ATCC 51907; type: functional
DNA gyrase = DNA gyrase (Staphylococcus aureus, UniProt P0A0K8+P20831); test: Inhibition of Staphylococcus aureus DNA gyrase; type: protein-complex assay
DNA gyrase, sequence (P0A0K8 whole entry): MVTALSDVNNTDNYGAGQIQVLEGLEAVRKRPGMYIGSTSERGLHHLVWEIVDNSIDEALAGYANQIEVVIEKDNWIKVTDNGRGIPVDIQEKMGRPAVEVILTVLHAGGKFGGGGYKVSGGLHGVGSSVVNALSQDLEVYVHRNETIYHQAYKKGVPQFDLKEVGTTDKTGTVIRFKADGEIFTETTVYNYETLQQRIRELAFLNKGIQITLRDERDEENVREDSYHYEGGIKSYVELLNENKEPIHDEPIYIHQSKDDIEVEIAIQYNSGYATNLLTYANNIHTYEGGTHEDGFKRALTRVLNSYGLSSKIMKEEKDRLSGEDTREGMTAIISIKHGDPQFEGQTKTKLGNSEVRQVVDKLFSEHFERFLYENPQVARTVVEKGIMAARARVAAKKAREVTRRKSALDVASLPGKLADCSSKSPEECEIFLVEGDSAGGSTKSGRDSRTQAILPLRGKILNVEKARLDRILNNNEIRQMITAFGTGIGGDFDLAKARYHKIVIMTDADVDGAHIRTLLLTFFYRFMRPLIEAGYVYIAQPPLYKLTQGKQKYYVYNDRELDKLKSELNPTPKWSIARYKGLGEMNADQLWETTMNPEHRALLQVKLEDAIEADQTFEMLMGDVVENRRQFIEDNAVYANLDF
DNA gyrase, sequence (P20831 whole entry): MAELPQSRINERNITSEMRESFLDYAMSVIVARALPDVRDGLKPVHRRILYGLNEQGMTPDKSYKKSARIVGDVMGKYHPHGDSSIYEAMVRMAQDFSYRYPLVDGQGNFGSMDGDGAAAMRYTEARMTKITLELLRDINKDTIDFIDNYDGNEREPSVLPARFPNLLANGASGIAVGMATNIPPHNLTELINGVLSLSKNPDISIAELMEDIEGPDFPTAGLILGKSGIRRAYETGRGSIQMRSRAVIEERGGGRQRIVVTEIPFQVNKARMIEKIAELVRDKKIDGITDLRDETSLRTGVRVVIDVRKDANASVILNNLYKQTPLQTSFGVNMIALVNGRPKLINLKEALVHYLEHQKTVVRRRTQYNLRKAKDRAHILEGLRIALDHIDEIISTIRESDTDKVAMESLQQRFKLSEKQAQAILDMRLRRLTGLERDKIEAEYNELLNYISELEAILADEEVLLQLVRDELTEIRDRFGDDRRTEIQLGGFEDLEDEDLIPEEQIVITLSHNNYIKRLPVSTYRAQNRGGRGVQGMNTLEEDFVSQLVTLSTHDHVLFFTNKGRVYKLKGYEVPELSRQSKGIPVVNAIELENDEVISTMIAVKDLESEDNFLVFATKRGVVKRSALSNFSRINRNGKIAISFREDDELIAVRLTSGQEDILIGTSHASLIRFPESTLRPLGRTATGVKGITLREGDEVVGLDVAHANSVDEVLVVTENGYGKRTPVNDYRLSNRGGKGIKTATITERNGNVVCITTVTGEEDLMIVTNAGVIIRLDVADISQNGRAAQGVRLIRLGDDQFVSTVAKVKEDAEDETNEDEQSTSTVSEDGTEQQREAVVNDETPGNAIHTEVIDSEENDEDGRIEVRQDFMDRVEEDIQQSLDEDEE

[4] = Inhibition of Escherichia coli DNA gyrase
[5] = Inhibition of Escherichia coli topoisomerase 4
Streptococcus pneumoniae [6] = test: Antibacterial activity against Streptococcus pneumoniae ATCC 6303; type: functional
Streptococcus pneumoniae [7] = test: Antibacterial activity against Streptococcus pneumoniae ATCC 6303-infeceted Sprague-Dawley rat assessed as reduction in lung bacterial density at 25 mg/kg, po administered twice at 18 and 26 hrs after bacterial challenge measured at 72 hrs postinfection; type: functional
Outline: (§1)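 Male Sprague-Dawley rats (185-224 g), anesthetized, infected intratracheally with 0.2 mL (0.9 × 10⁷ CFU) S. pneumoniae ATCC 6303 serotype 3 grown overnight in enriched broth. Oral dosing in D5W at 18 and 26 h postinfection, 10 per group. Lungs homogenized for CFU at 72 h; mean log₁₀ CFU ± SEM against vehicle controls.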

Streptococcus pneumoniae [8] = test: Antibacterial activity against Streptococcus pneumoniae ATCC 6303-infeceted Sprague-Dawley rat assessed as reduction in lung bacterial density at 50 mg/kg, po administered twice at 18 and 26 hrs after bacterial challenge measured at 72 hrs postinfection; type: functional; outline: as §1

**Q.** Which results are given for `CCNC(=O)Nc1nc2cc(-n3cnc(C(=O)NC4CC4)c3)cc(-n3cccn3)c2[nH]1`?
**A.** MIC (Staphylococcus aureus [1]): 0.5 µg/mL (≈ 1.19 µM); MIC (Staphylococcus aureus [2]): 4 µg/mL; MIC (Streptococcus pneumoniae [3]): 0.003 µg/mL (≈ 0.00715 µM); MIC (Haemophilus influenzae): 0.25 µg/mL (≈ 0.596 µM); Ki (DNA gyrase): 10 nM; Ki [4]: < 4 nM; Ki [5]: 12 nM

**Q.** Which MIC (Staphylococcus aureus [1]) does the source give for `CCNC(=O)Nc1nc2cc(-c3cccnc3)cc(-c3ccccn3)c2[nH]1` here?
**A.** 0.031 µg/mL (≈ 0.0865 µM)

**Q.** And the MIC (Staphylococcus aureus [2])?
**A.** 2 µg/mL

**Q.** What about the MIC (Streptococcus pneumoniae [3]) of the same compound?
**A.** 0.004 µg/mL (≈ 0.0112 µM)

**Q.** And the MIC (Haemophilus influenzae)?
**A.** 2 µg/mL (≈ 5.58 µM)

**Q.** And the Ki (DNA gyrase)?
**A.** 7 nM

**Q.** And the Ki [4]?
**A.** < 4 nM

**Q.** What about the Ki [5] of the same compound?
**A.** 14 nM

**Q.** With `CCNC(=O)Nc1nc2cc(-c3cccnc3)cc(-c3cccnc3)c2[nH]1` as the compound, how does the MIC (Staphylococcus aureus [1]) read?
**A.** 4 µg/mL (≈ 11.2 µM)

**Q.** What about the MIC (Staphylococcus aureus [2]) of the same compound?
**A.** 16 µg/mL

**Q.** What about the MIC (Streptococcus pneumoniae [3]) of the same compound?
**A.** 0.5 µg/mL (≈ 1.4 µM)

**Q.** And the MIC (Haemophilus influenzae)?
**A.** > 16 µg/mL

**Q.** And the Ki (DNA gyrase)?
**A.** 17 nM

**Q.** And the Ki [4]?
**A.** 6 nM

**Q.** And the Ki [5]?
**A.** 1300 nM

**Q.** Which MIC (Staphylococcus aureus [1]) does the source give for `CCNC(=O)Nc1nc2cc(-c3cccnc3)cc(OCc3ccccc3)c2[nH]1` here?
**A.** 2 µg/mL (≈ 5.16 µM)

**Q.** And the MIC (Staphylococcus aureus [2])?
**A.** > 16 µg/mL

**Q.** What about the MIC (Streptococcus pneumoniae [3]) of the same compound?
**A.** 1 µg/mL (≈ 2.58 µM)

**Q.** What about the MIC (Haemophilus influenzae) of the same compound?
**A.** > 16 µg/mL

**Q.** And the Ki (DNA gyrase)?
**A.** 35 nM

**Q.** And the Ki [4]?
**A.** 18 nM

**Q.** What about the Ki [5] of the same compound?
**A.** 390 nM

**Q.** What does the source list for `CCNC(=O)Nc1nc2cc(-c3cccnc3)cc(C(=O)OC)c2[nH]1`?
**A.** MIC (Staphylococcus aureus [1]): 0.063 µg/mL (≈ 0.186 µM); MIC (Staphylococcus aureus [2]): 0.5 µg/mL; MIC (Streptococcus pneumoniae [3]): 0.016 µg/mL (≈ 0.0471 µM); MIC (Haemophilus influenzae): 0.5 µg/mL (≈ 1.47 µM); Ki (DNA gyrase): 8 nM; Ki [4]: < 4 nM; Ki [5]: 35 nM

**Q.** What does the source list for `CCNC(=O)Nc1nc2cc(-c3cccnc3)cc(-n3cccn3)c2[nH]1`?
**A.** MIC (Staphylococcus aureus [1]): 0.063 µg/mL (≈ 0.181 µM); MIC (Staphylococcus aureus [2]): 4 µg/mL; MIC (Streptococcus pneumoniae [3]): 0.008 µg/mL (≈ 0.023 µM); MIC (Haemophilus influenzae): 1 µg/mL (≈ 2.88 µM); Ki (DNA gyrase): 15 nM; Ki [4]: < 4 nM; Ki [5]: 46 nM

**Q.** With `CCNC(=O)Nc1nc2cc(-c3ccn(C)c(=O)c3)cc(-c3ncccc3F)c2[nH]1` as the compound, how does the MIC (Staphylococcus aureus [1]) read?
**A.** 0.016 µg/mL (≈ 0.0394 µM)

**Q.** And the MIC (Staphylococcus aureus [2])?
**A.** 0.032 µg/mL

**Q.** What about the MIC (Streptococcus pneumoniae [3]) of the same compound?
**A.** < 0.008 µg/mL

**Q.** And the MIC (Haemophilus influenzae)?
**A.** 0.125 µg/mL (≈ 0.308 µM)

**Q.** What about the Ki (DNA gyrase) of the same compound?
**A.** 23 nM

**Q.** And the Ki [4]?
**A.** < 4 nM

**Q.** What about the Ki [5] of the same compound?
**A.** 11 nM

**Q.** With `CCNC(=O)Nc1nc2cc(-c3cncnc3)ccc2[nH]1` as the compound, how does the MIC (Staphylococcus aureus [1]) read?
**A.** 4 µg/mL (≈ 14.2 µM)

**Q.** What about the MIC (Staphylococcus aureus [2]) of the same compound?
**A.** 4 µg/mL

**Q.** What about the MIC (Streptococcus pneumoniae [3]) of the same compound?
**A.** 0.5 µg/mL (≈ 1.77 µM)

**Q.** What about the MIC (Haemophilus influenzae) of the same compound?
**A.** 2 µg/mL (≈ 7.08 µM)

**Q.** What about the Ki (DNA gyrase) of the same compound?
**A.** 49 nM

**Q.** What about the Ki [4] of the same compound?
**A.** 20 nM

**Q.** And the Ki [5]?
**A.** 1100 nM

**Q.** For `CCNC(=O)Nc1nc2cc(-n3cnc(C(=O)NC4CC4)c3)cc(-c3ccccn3)c2[nH]1`, which MIC (Staphylococcus aureus [1]) is on record?
**A.** 0.063 µg/mL (≈ 0.146 µM)

**Q.** And the MIC (Staphylococcus aureus [2])?
**A.** 0.25 µg/mL

**Q.** What about the MIC (Streptococcus pneumoniae [3]) of the same compound?
**A.** 0.002 µg/mL (≈ 0.00465 µM)

**Q.** And the MIC (Haemophilus influenzae)?
**A.** 0.125 µg/mL (≈ 0.29 µM)

**Q.** And the Ki (DNA gyrase)?
**A.** 12 nM

**Q.** And the Ki [4]?
**A.** < 4 nM

**Q.** And the Ki [5]?
**A.** 7 nM

**Q.** With `CCNC(=O)Nc1nc2cc(-c3cccnc3)cc(C(=O)NC)c2[nH]1` as the compound, how does the MIC (Staphylococcus aureus [1]) read?
**A.** 16 µg/mL (≈ 47.3 µM)

**Q.** What about the MIC (Staphylococcus aureus [2]) of the same compound?
**A.** > 16 µg/mL

**Q.** And the MIC (Streptococcus pneumoniae [3])?
**A.** 0.063 µg/mL (≈ 0.186 µM)

**Q.** And the MIC (Haemophilus influenzae)?
**A.** 16 µg/mL (≈ 47.3 µM)

**Q.** And the Ki (DNA gyrase)?
**A.** 26 nM

**Q.** What about the Ki [4] of the same compound?
**A.** 5 nM

**Q.** What about the Ki [5] of the same compound?
**A.** 150 nM

**Q.** Which MIC (Streptococcus pneumoniae [6]) does the source give for `CC(=O)NC[C@H]1CN(c2ccc(N3CCOCC3)c(F)c2)C(=O)O1` [LINEZOLID] here?
**A.** 0.4 µg/mL (≈ 1.19 µM)

**Q.** What about the log10cfu (Streptococcus pneumoniae [7]) of the same compound?
**A.** 2.5

**Q.** And the log10cfu (Streptococcus pneumoniae [8])?
**A.** 5.9

**Q.** For `CO[C@@H]1[C@@H](OC(N)=O)[C@@H](O)[C@H](Oc2ccc3c(O)c(NC(=O)c4ccc(O)c(CC=C(C)C)c4)c(=O)oc3c2C)OC1(C)C` [NOVOBIOCIN], which MIC (Staphylococcus aureus [1]) is on record?
**A.** 0.125 µg/mL (≈ 0.204 µM)

**Q.** What about the MIC (Staphylococcus aureus [2]) of the same compound?
**A.** > 16 µg/mL

**Q.** And the MIC (Streptococcus pneumoniae [3])?
**A.** 2 µg/mL (≈ 3.26 µM)

**Q.** And the MIC (Haemophilus influenzae)?
**A.** 0.063 µg/mL (≈ 0.103 µM)
